Assay outcomes deposited in PubChem BioAssay by several laboratories.
Shown are actives, neighbours in structure and some others; about 0.4% of the full set was active somewhere.
ERp5 inh – blocks human ERp5 reductase activity on insulin | ERp5 insulin aggregation, absorbance 650 nm, 90 min | inhibition, % at 9.99 µM | 350,000 tested, 0.05% active;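 active means mean replicate inhibition above about 25%, with every replicate also reaching it, limit read from the data, passing the limit was not always enough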
Tb MetRS inh – Trypanosoma brucei MetRS inhibition; AID 624268; purified T. brucei MetRS, ATP depletion, Kinase-Glo luminescence; 360,000 tested, 0.4% active; inhibition, % at 11.9 µM;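 active means inhibition above a per-plate cutoff of the control wells' mean inhibition plus 3 SD, cut at about 5.5% in these data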;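 further: 0% = DMSO wells median and 100% = median of wells with control inhibitor compound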
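technique = Kinase-Glo luminescence, ATP depletion format | system = purified MetRS (methionyl-tRNA synthetase) enzyme from Trypanosoma brucei | timing = 15 min preincubation, 2 h reaction, all 25 °C | evaluation = percent inhibition versus plate control medians | dosing = single dose, 11.9 µM final nominal, 0.9% final DMSO | also added = substrates ATP, L-methionine and bulk Escherichia coli tRNA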
PDI turbidity – PDI (human) enzyme inhibition | P07237 | PDI insulin aggregation turbidity, A650, 90 min | inhibition, % at 10 µM | 350,000 tested, 0.052% active | AID 588391;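 active means mean inhibition across replicates of 30% or more, whatever share of single replicates reach that level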
Target sequence (P07237 whole entry, looked up): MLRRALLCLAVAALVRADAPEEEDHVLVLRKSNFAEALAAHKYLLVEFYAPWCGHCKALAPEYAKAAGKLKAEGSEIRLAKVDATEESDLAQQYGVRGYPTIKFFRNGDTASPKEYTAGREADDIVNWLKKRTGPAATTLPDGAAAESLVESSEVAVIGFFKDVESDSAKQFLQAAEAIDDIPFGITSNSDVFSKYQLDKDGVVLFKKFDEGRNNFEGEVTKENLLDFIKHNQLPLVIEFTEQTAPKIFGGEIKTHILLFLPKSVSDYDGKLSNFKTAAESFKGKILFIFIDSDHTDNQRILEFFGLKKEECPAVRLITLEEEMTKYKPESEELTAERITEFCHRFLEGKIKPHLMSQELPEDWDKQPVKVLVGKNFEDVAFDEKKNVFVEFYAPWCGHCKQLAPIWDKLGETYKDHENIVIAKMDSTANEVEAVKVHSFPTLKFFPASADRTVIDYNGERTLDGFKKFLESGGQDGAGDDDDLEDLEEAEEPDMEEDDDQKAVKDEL
TbMetRS confirm – confirmation of Trypanosoma brucei MetRS inhibitors; shares compounds with Tb MetRS inh; T. brucei MetRS enzyme, luminescence (ATP depletion); inhibition, % at 11.9 µM; 1,400 tested, 93% active; AID 624412; in the data active means inhibition above about 7%
Jurkat tox – Jurkat T cell cytotoxicity for MetRS hits. 1,400 tested, 12% active. shares compounds with Tb MetRS inh. inhibition, % at 8.3 µM. AID 624413. Jurkat cells viability, ATP luminescence; in the data active means inhibition above about 15%;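 further: 0% = vehicle and 100% = reference inhibitor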
Tb MetRS inh FP – T. brucei MetRS inhibition, orthogonal assay; shares compounds with Tb MetRS inh; purified T. brucei MetRS, fluorescence polarization; inhibition, % at 11.9 µM; 1,400 tested, 44% active; AID 651607; in the data active means inhibition above about 17%;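 further: 0% = vehicle wells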
Numbers without * were called inactive; · = not tested or not shown.

SMILES | ERp5 inh | Tb MetRS inh | PDI turbidity | TbMetRS confirm | Jurkat tox | Tb MetRS inh FP
O=C1c2c(O)cc(O)cc2O[C@@]12c1c(cc(O)c3c1O[C@H](c1ccc(O)cc1)[C@@H](O)C3)O[C@@H]2c1ccc(O)cc1 | -0.4 | 0.1 | 41.0* | · | · | ·
Cc1ccc(C)c(C2=NNC(=NCc3ccccc3)SC2)c1 | -0.8 | -0.3 | 2.8 | · | · | ·
COCCNc1ncnc2c1[nH]c1ccccc12 | 3.2 | 59.0* | -3.8 | 77.0* | 11.1 | 42.0*
Cc1ccc(C(=O)NCCN2C3=NC[C@@H](Cc4ccccc4)N3C[C@H]2Cc2ccc(O)cc2)cc1Br | -1.1 | -0.1 | 0.9 | · | · | ·
Cc1ccc(-c2cnc3c(c2)C(=O)N([C@H](C)CO)C[C@@H](C)[C@@H](CN(C)S(C)(=O)=O)O3)cc1 | -2.0 | · | · | · | · | ·
COc1ccc(S(=O)(=O)N2C[C@H](O)COC[C@@H]3O[C@@H](CC(=O)NCc4ccc(Cl)c(Cl)c4)CC[C@H]32)cc1 | -7.9 | · | · | · | · | ·
Cc1cccc(CC(Cc2nc3ccccc3[nH]2)c2nc3ccccc3[nH]2)c1 (configuration not stated) | · | 8.4* | -1.1 | 21.5* | 9.8 | 9.3
CNC(=O)CSc1nc2nn(-c3ccccc3)c(=O)c-2c2n1CCCCC2 | 5.9 | -0.7 | -0.7 | · | · | ·
C[C@@H]1CN([C@H](C)CO)C(=O)Cc2cc(NC(=O)C3CC3)ccc2O[C@H]1CN(C)S(=O)(=O)c1ccc(F)cc1 | -0.2 | · | · | · | · | ·
CCCNC(=O)N1[C@@H]2CNC[C@H]1C2c1ccc(-c2cccnc2)cc1 (some centres not stated) | 1.8 | · | · | · | · | ·
C[C@@H]1CCCCO[C@@H](CN(C)Cc2ccc3c(c2)OCO3)[C@H](C)CN([C@H](C)CO)C(=O)c2cc(NC(=O)Nc3ccc(C(F)(F)F)cc3)ccc2O1 | -2.5 | · | · | · | · | ·
C[C@@H]1CN([C@@H](C)CO)C(=O)CCCn2cc(nn2)CO[C@H]1CN(C)S(=O)(=O)c1ccc(F)cc1 | -0.6 | · | · | · | · | ·
CCCNC(=O)C[C@@H]1C[C@H]2c3cc(NC(=O)CC4CC4)ccc3O[C@H]2[C@@H](CO)O1 | -2.2 | · | · | · | · | ·
O=C(NCc1cccc(C(F)(F)F)c1)c1cccc(S(=O)(=O)NCc2ccccc2)c1 | · | 23.1* | -2.5 | 21.8* | 6.0 | 7.8
CCCC(=O)Nc1ccc2c(c1)C(=O)N(C)C[C@@H](OC)[C@H](C)CN(C(=O)c1ccccc1F)[C@@H](C)CO2 | 2.1 | · | · | · | · | ·
O=C(NCc1nc2ccccc2[nH]1)C1=C[C@H](c2ccc(C(F)(F)F)cc2)C[C@H](OCCCCO)O1 | 0.9 | 30.6* | 0.9 | 69.0* | 9.0 | 38.0*
C=CCNc1nc(NCc2ccccc2)c(C#N)c2c1CN(C)CC2 | · | -0.5 | -5.2 | · | · | ·
Cc1c(CCC(=O)O)c(=O)oc2cc3oc4c(c3cc12)CCCC4 | 4.2 | -1.1 | 1.4 | · | · | ·
Cn1nnc(NCc2cc(Br)ccc2OCc2ccccc2F)n1 | 1.4 | 20.2* | 8.3 | 24.3* | 9.2 | 8.6
Cc1ccc2nc(CCc3nc4ccc(C)cc4[nH]3)[nH]c2c1 | 1.5 | 6.4* | 3.4 | 11.1* | 3.1 | 4.6
O=C(NCc1nc2ccccc2[nH]1)C1=C[C@@H](C2CCCCC2)C[C@@H](OCc2ccc(CO)cc2)O1 | 2.4 | 9.0* | -1.9 | 82.1* | 1.0 | 53.9*
COc1cccc(C#Cc2ccc([C@@H]3[C@H](CO)N4C(=O)CN(C(=O)c5ccncc5)C[C@@H]34)cc2)c1 | -1.8 | · | · | · | · | ·
Cc1cc(C(=O)Nc2cccc3c2O[C@H](CN(C)S(=O)(=O)c2ccc(Cl)cc2)[C@H](C)CN([C@H](C)CO)C3=O)n(C)n1 | -4.7 | · | · | · | · | ·
O=C(Nc1ccc2nc(-c3cccnc3)[nH]c2c1)c1ccco1 | -0.9 | 0.0 | -8.2 | · | · | ·
CO[C@@H]1CN(C)C(=O)c2ccc(NC(=O)c3cnccn3)cc2OC[C@H](C)N(C(=O)C2CC2)C[C@@H]1C | 2.5 | · | · | · | · | ·
C[C@H]1CN([C@@H](C)CO)C(=O)c2cccc(NC(=O)C3CCOCC3)c2O[C@@H]1CN(C)S(C)(=O)=O | 0.3 | · | · | · | · | ·
Cc1ccc(S(=O)(=O)Nc2ccc3c(c2)CC(=O)N([C@H](C)CO)C[C@H](C)[C@@H](CN(C)C(=O)Nc2ccc(C(F)(F)F)cc2)O3)cc1 | -20.7 | · | · | · | · | ·
COc1ccc(S(=O)(=O)Nc2ccc3c(c2)C(=O)N([C@H](C)CO)C[C@@H](C)[C@H](CN(C)CC2CC2)OCCCC[C@@H](C)O3)cc1 | -4.7 | · | · | · | · | ·
CN1c2ccc(-c3cccc(F)c3)cc2[C@@H]2[C@@H](CCN2C(=O)CC2CC2)[C@@H]1CO | 4.3 | · | · | · | · | ·
Cc1cc(=O)n2c(n1)NC(=NCc1ccccc1)NC2c1ccccc1 (configuration not stated) | -0.5 | 8.5* | 8.6 | 18.2* | 1.2 | 10.9
